Laboratory results reported in ChEMBL document CHEMBL1157664, “Aminopyridinecarboxamide-based inhibitors: Structure-activity relationship” (Bioorg Med Chem, 2010).
The source made the active and inactive calls. No cut-off for these calls is given here.

Tests used:
[1] = biological target: T1, Inhibitor of nuclear factor kappa-B kinase subunit beta (Homo sapiens, UniProt O14920); assay: Inhibition of human recombinant IKK2-mediated transfer of [gamma33P]ATP to biotinylated IkappaBalpha after 30 mins by scintillation counting
T1 sequence (O14920 whole entry): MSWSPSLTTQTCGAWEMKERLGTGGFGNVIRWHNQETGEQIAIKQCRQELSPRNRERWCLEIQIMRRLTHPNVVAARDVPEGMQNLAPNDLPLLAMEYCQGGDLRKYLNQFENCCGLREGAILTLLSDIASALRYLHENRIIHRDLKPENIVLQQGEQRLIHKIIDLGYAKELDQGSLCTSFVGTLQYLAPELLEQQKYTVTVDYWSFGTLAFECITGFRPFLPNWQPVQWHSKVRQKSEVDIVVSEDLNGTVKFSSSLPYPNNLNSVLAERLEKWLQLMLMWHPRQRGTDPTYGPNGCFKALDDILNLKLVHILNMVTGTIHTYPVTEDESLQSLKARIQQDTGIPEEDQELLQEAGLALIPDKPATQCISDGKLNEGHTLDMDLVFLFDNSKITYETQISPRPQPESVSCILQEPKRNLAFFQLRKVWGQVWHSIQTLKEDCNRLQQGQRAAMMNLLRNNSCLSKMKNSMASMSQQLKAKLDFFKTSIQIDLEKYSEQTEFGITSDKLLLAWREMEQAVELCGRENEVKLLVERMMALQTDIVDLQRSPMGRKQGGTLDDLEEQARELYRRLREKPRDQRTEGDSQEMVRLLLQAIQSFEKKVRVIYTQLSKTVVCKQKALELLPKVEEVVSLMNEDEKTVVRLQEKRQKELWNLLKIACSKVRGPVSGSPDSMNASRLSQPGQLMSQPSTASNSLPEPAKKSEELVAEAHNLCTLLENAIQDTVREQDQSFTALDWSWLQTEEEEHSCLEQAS
How it was run: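 Recombinant human IKK-2 enzyme (46 nM/rxn, 200 ng/rxn). Substrate 5 µM biotinylated IκBα peptide (residues spanning Ser32/Ser36) with 1 µM ATP plus 0.1 µCi [γ-33P]ATP. Buffer 25 mM Hepes pH 7.6 with 1 mM DTT, 2 mM MgCl2, 2 mM MnCl2, 10 mM NaF. Incubated 30 min at 25 °C, stopped with AG1X8 resin in formate buffer pH 3. Supernatant ³³P read by scintillation counting.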

[2] = Antiinflammatory activity in human synovial fibroblasts assessed as inhibition of IL-1-beta-stimulated IL8 production treated 1 hr before IL1-beta challenge measured after 18 hrs by ELISA; format: functional
How it was run: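 Rheumatoid arthritis patient synovial fibroblasts seeded at 1.5 × 10^4 cells/well in DMEM + 15% FBS and left to attach overnight. Medium then changed to DMEM + 1% FBS. Cells pretreated 1 h with increasing compound concentrations (0.2% Me2SO final), then stimulated 18 h with 1 ng/mL IL-1β. Secreted IL-8 measured by ELISA against standard curves (4-parameter logistic). Cytotoxicity checked by Alamar Blue.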

[3] = biological target: T2, Inhibitor of nuclear factor kappa-B kinase subunit alpha (Homo sapiens, UniProt O15111); assay: Inhibition of IKK1
T2 sequence (O15111 whole entry): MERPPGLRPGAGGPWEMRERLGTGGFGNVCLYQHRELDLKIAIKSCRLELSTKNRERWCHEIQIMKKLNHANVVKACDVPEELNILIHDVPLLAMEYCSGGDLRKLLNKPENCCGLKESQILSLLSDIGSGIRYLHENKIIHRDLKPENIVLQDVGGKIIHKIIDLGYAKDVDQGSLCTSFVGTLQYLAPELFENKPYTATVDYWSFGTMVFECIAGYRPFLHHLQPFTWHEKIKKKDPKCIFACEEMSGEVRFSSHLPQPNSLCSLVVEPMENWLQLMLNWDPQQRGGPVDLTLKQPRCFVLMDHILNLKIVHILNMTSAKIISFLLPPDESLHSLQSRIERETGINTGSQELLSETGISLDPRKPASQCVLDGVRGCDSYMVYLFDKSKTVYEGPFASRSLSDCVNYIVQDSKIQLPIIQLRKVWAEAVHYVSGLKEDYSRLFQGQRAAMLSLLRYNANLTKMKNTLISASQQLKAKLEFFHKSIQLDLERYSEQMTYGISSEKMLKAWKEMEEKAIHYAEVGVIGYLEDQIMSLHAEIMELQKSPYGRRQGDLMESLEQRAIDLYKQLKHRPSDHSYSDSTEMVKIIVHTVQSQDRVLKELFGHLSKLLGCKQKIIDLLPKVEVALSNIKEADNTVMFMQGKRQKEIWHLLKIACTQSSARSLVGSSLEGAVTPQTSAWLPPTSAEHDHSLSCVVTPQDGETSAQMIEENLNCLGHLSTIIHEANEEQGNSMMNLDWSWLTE

[4] = biological target: T3, Serine/threonine-protein kinase TBK1 (Homo sapiens) (UniProt Q9UHD2); assay: Inhibition of TBK1
T3 sequence (whole entry): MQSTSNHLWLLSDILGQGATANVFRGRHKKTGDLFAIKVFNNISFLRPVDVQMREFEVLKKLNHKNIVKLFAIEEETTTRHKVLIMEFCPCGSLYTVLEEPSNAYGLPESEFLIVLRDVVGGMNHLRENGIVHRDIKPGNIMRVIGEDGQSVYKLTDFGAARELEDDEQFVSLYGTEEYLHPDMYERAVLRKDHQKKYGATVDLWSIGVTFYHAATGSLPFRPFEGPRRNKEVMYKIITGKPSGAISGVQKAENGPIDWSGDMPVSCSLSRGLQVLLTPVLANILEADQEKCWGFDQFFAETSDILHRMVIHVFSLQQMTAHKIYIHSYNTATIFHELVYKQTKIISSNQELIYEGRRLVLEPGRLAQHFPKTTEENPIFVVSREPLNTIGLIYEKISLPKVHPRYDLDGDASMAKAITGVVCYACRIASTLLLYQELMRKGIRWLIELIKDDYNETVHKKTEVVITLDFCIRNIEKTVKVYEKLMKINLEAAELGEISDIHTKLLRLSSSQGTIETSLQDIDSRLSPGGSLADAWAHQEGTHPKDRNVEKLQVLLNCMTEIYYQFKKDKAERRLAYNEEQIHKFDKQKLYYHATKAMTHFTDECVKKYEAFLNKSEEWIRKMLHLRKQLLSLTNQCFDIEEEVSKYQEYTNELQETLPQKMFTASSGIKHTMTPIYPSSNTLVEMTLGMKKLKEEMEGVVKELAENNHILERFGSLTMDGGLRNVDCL

[5] = biological target: T4, Inhibitor of nuclear factor kappa-B kinase subunit epsilon (Homo sapiens) (UniProt Q14164); assay: Inhibition of IKKI
T4 sequence (whole entry): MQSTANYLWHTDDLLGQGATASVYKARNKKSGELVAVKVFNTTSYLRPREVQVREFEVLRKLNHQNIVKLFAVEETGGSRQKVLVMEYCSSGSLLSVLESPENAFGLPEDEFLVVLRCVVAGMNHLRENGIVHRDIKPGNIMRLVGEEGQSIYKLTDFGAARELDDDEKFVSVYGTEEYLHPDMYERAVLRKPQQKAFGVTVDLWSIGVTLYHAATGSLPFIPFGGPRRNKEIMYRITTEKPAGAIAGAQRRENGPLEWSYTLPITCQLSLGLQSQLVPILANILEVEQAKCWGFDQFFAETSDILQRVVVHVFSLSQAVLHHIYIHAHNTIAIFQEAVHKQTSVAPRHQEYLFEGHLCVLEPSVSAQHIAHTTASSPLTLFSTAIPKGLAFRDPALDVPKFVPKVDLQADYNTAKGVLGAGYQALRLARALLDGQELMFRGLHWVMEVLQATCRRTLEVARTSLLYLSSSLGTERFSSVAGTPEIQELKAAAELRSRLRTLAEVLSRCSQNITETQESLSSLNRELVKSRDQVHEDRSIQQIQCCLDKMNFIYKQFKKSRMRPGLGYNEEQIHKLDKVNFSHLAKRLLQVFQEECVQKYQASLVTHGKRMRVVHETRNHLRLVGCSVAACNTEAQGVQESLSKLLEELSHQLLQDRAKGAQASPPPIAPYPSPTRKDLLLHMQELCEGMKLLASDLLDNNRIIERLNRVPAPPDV

IC50 [1]: 25 nM
IC50 [3]: 14 µM
inhibition [4]: inactive
inhibition [5]: inactive
Structure (SMILES): CN1CCN(c2cc(C(=O)Nc3ccc4c(c3)-c3c(c(C(N)=O)nn3-c3ccc(F)cc3)CC4)c(Cl)cn2)CC1
IC50 [2]: 940 nM
